Data published in the array DNA melting data of Ke et al. (doi:10.1101/2024.01.08.574731).

Columns and labels:
[1] = folding enthalpy; higher = less favourable; fluorescence melt of hairpins on a sequencing array, two-state fit; conditions: sodium 0.088 M
Summary of the method: (§1)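 Hairpins were imaged by Cy3 fluorescence on a sequenced MiSeq flow cell with annealed Cy3 and quencher oligos, in 50 mM Na-HEPES pH 8.0, 25 mM NaCl, in 2.5 °C steps up to 60 °C. Bootstrapped two-state fits of normalised signals gave melting temperature and folding enthalpy. Four replicates were combined by inverse variance, and fitted temperatures were raised by 9.35 °C to match UV melts.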

[2] = melting temperature; fluorescence melt of hairpins on a sequencing array, two-state fit, raised by 9.35 °C to match UV melts; conditions: sodium 0.088 M
Summary of the method: as §1

Sequence	folding enthalpy [1] [kcal/mol]	Tm [2] [°C]
GTGGTATCGAAAGATCAC (((..(((....))))))	-23.8	33.3
GAGTTAGGAAACTAATTC ((.((((....)))).))	-23.9	27.9
GTCTACGAAAGTAGAC ((((((....))))))	-36.8	66.8
GTAAGCGAAAGCTCTTAC ((((((....)))..)))	-12.7	33.2
GATCCGTGTTCGGATC ((((((....))))))	-36.2	61.4
GGCGGCGAAAGCCTAGCC ((((((....)))..)))	-21.3	60.8
GTGGGCGAAAGCCGCAC ((((((....))).)))	-13.8	55.4
GGTGGAGGAAACTTCACC ((((.((....)).))))	-33.4	50.1
GATTGCGGAAACACAATC (((((.(....).)))))	-28.9	41.6
GCTAGGCGAAAGCACAGC (((..((....))..)))	-19.4	46.3
GTCGGTGGAAACACCAAC ((.((((....)))).))	-18.1	39.4
GGCCTAGGAAACTAGGCC (((((((....)))))))	-32.8	68.6
GGTCGCCGAAAGGCAACC (((.(((....))).)))	-24.6	56.1
GAGGCGGCGAAAGCCCTC (((..(((....))))))	-11	43.1
GTAGCCGAAAGGCTGTAC ((((((....)))..)))	-9.24	31.2
GATCACGAAAGTGAGATC ((((((....)))..)))	-17	48.5
GGTTCCCGAAAGGGACC (((.(((....))))))	-23	59.9
GCTTTGCGAAAGCTAGGC ((.(.((....)).).))	-15.7	44.7
GTCGGCACGAAAGTGGAC (((..(((....))))))	-12.3	34.7
GCGGAACTCCGC ((((....))))	-25.7	54.9
GCGTCACGACGC ((((....))))	-31.7	58.6
GTCGTTGGAAACAATGGC (.(.(((....))).).)	-24.8	35
GTGAAGGGAAACCTTCAC (((((((....)))))))	-46.1	60

Sequence	folding enthalpy [1] [kcal/mol]	Tm [2] [°C]
GTTCAAGAAATTGAAC ((((((....))))))	-29.2	45.1
GATCCTGTTCAGGATC ((((((....))))))	-39.1	56.8
TAGTTGAAAAACTA (((((....)))))	-11.8	27.4
GTCCACCGAAAGGTTGAC (((.(((....))).)))	-29.6	49.3
GATCTACTACTAGATC ((((((....))))))	-31.4	37.5
GATCACGAAAGTGTTATC ((((((....)))..)))	-9.57	28.4
GGAGGCGAAAGCCTTTCC ((((((....)))..)))	-10.3	32.4
GTCACCGAAAGGTTCGAC ((((((....)))..)))	-14.9	30.3
GCCGAAGGAAACCTCGGC (((((.(....).)))))	-34.6	54.6
GTTGGGGGAAACCCCGAC ((.((((....)))).))	-24.2	56.6
GTCGCGGGAAACTGCGGC (.(((.(....).))).)	-27.1	54.7
GCACACGAAAGTGAGTGC ((((((....)))..)))	-30.9	51.7
GTCAGCACGAAAGTGGAC (((..(((....))))))	-18	37.6
GCACACGGAAACGTATGC (((.(((....))).)))	-28	45.2
GCAGAGCGAAAGCTAGGC ((..(((....)))..))	-16.4	50.7
GTTTCCGGAAACGGAAGC (.(((((....))))).)	-16.7	49.3
GGGTTCGGAAACGAGTCC ((..(((....)))..))	-25.4	37.7
GATCCGCCAGCGGATC ((((((....))))))	-44.9	65.2
GGACAAGGAAACTTGTCC (((((((....)))))))	-45	61
GCTCCCGGAAACGGAAGC (((.(((....))).)))	-28.6	50
GCAGGAGGAAACTCCCAC (..((((....))))..)	-16.8	25.8
GCATATGAAAATATGC ((((((....))))))	-29.2	52.9
GCCTGGCGAAAGCGGGGC (((..((....))..)))	-27	64

Sequence	folding enthalpy [1] [kcal/mol]	Tm [2] [°C]
GCGCACCGAAAGGTACGC (((.(((....))).)))	-42.3	64.3
GCCTGGCGAAAGCACGGC (((..((....))..)))	-24.3	59.1
GCGCACTCGAAAGAGCGC (((..(((....))))))	-23.6	57.1
GCGGTTCGCCGC ((((....))))	-23.3	64.5
GACGTCGGAAACGACATC ((.((((....)))).))	-12.7	37.2
AATTCGAAAGAATT (((((....)))))	-14.3	43.3
GCTTTCGAAAGAAGCAGC ((((((....)))..)))	-12.9	35.4
GCCGCGCGAAAGCGCAGC ((.((((....)))).))	-15.2	64
GATCACAGCTGTGATC ((((((....))))))	-41.9	59
GCACATGGAAACATGCAC (..((((....))))..)	-15.2	28.2
GCATCCCCGAAAGGGTGC (((..(((....))))))	-17.5	53.5
GAGATCCGAAAGGACTC (((.(((....))))))	-18.9	44.2
GCAATCGAAAGATTCTGC ((((((....)))..)))	-16	33.7
GATCTCGCGAAAGCGATC (((..(((....))))))	-5.91	28.1
GCGTTCCGACGC ((((....))))	-27.8	58
GGTAGTGGAAACACCACC (((.(((....))).)))	-20.8	40
GCCGCACGAAAGTGGGC (((.(((....))))))	-20.9	62.8
GCAGTCGGAAACGACCAC (..((((....))))..)	-8.16	32
GCATGGAAACATGC (((((....)))))	-30.9	57.4
GATCTGGAACCAGATC ((((((....))))))	-38.5	53.9
GATCCAGGCGTGGATC ((((((....))))))	-40.9	53.6
GGCTAACCGAAAGGTGCC (((..(((....))))))	-22.4	53.6
GTGATCGGAAACGACCAC (((.(((....))).)))	-42	47.6

Sequence	folding enthalpy [1] [kcal/mol]	Tm [2] [°C]
GTAGGCGGAAACGCCTGC (.(((((....))))).)	-18.6	56.7
GGGCTAGGAAACTAGCTC (.(((((....))))).)	-28.9	50.9
GATCGAATGGTCGATC ((((((....))))))	-20.2	51.4
GTAGCTCCGAAAGGATAC (((..(((....))))))	-14.6	25.4
GACTCCGAAAGGATAGTC ((((((....)))..)))	-22.5	41.5
GTTCGAGGAAACTTGGAC ((.(.((....)).).))	-16	31.2
GGGCTCGAAAGAGTCCCC ((((((....)))..)))	-15.8	60.3
GATCGGTAGCCCGATC ((((((....))))))	-30.1	56.3
GTTAGCGAAAGCTGTAAC ((((((....)))..)))	-9.81	31.6
GGGATCACGAAAGTGCCC (((..(((....))))))	-15.3	39.3
GGGGCCGAAAGGCCACCC ((((((....)))..)))	-10.1	60
GATCAGTGTCCTGATC ((((((....))))))	-36.2	49.6
GAGCATGGAAACATGCCC (.(((((....))))).)	-12.8	44
CCTGTGAAAACAGG (((((....)))))	-17	51.6
GCATACGAAAGTATTGC ((((((....))).)))	-25.1	45.7
GGATCCCGAAAGGGCTCC (((.(((....))).)))	-26.5	51.3
GCATACTCGAAAGAGTGC (((..(((....))))))	-16.8	39
GGTAGGGGAAACTCTACC (((((.(....).)))))	-37.4	46
GTGCTCGAAAGAGGTCAC ((((((....)))..)))	-15.8	35.5
GATCTTTGACAAGATC ((((((....))))))	-25.1	39.4
GCGGGCGAAAGCCTACGC ((((((....)))..)))	-18.8	61.5
GACTTTGGAAACAAAGCC (.(((((....))))).)	-22.4	39
GATCAAGTGCTTGATC ((((((....))))))	-41.2	47.2
